Test results as given in ChEMBL document CHEMBL1140200, “Synthesis and pharmacological evaluation of a second generation of pyridothiadiazine 1,1-dioxides acting as AMPA potentiators” (Bioorg Med Chem, 2008).
The source made the active and inactive calls. The calls are words filed in the database; no cut-off is given here.

How the values were obtained:
Oocyte [1] = experiment: Potentiation of Wistar rat AMPA receptor expressed in Xenopus laevis oocytes assessed as 5-fold increase in amplitude of (S)-AMPA-induced current by two electrode voltage-clamp method; assay type: cell-based
Procedure, shortened: (§1)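 Xenopus oocytes were injected with rat cortex poly(A+) mRNA (1 mg/mL) and kept 3–4 days at 18 °C in Barth's solution before voltage-clamp recording. (S)-AMPA alone was applied until two similar inward currents were obtained; their mean was set as 100%. Drug was bath-applied at successive increasing concentrations every 5 min 45 s, on 2–3 oocytes. EC2X and EC5X were interpolated as twofold and fivefold current increases; EC50 was taken at half-maximal potentiation.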

Oocyte [2] = experiment: Potentiation of Wistar rat AMPA receptor expressed in Xenopus laevis oocytes assessed as 2-fold increase in amplitude of (S)-AMPA-induced current by two electrode voltage-clamp method; assay type: cell-based; procedure, shortened: as §1
Oocyte [3] = experiment: Potentiation of Wistar rat AMPA receptor expressed in Xenopus laevis oocytes assessed as increase in amplitude of (S)-[…] current by two electrode voltage-clamp method relative to AMPA; assay type: cell-based; set-up: concentration or dose not given beside the values; procedure, shortened: as §1
[4] = Lipophilicity, log P by shake flask method; assay type: physicochemical; conditions: octanol/water
Procedure, shortened: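 Partition coefficient was measured between 1-octanol and phosphate buffer, pH 7.40, by shake-flask, using 1×10^-4 M stock drug solutions in octanol or buffer. Drug concentration after partition was measured by UV spectrophotometry at maximum absorbance.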

Rattus norvegicus [5] = experiment: Cognitive enhancing effect in Wistar rat assessed as improvement in juvenile recognition behavior at 3 mg/kp, ip; assay type: functional, organism-based
Procedure, shortened: (§2)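 Adult rats were housed individually for 2 days before testing. After 5-min habituation in the home cage, a 21-day juvenile was introduced for a 5-min session and investigation time T1 was recorded on video. Dosing was i.p. 1 min after that session. The same juvenile was reintroduced 120 min later for 5 min (T2). T2–T1 was analysed by one-way ANOVA; n = 8.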

Rattus norvegicus [6] = experiment: Toxicity in Wistar rat at 100 mg/kp, po; assay type: organism-based; conditions: in vivo
Rattus norvegicus [7] = experiment: Cognitive enhancing effect in Wistar rat assessed as improvement in juvenile recognition behavior at 100 mg/kp, po; assay type: functional, organism-based
Rattus norvegicus [8] = experiment: Cognitive enhancing effect in Wistar rat assessed as improvement in juvenile recognition behavior at 0.3 mg/kp, ip; assay type: functional, organism-based; procedure, shortened: as §2
Rattus norvegicus [9] = species on record: Rattus norvegicus; experiment: Cognitive enhancing effect in Wistar rat after 1 hr by one-trial object recognition test; assay type: functional, organism-based
Procedure, shortened: (§3)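 Adult rats had three 3-min sessions 24 h apart. Two similar objects were presented in session 2. In the last session one object was replaced by a new one. Compound or vehicle was given i.p. 1 h before each session at 0.3, 1, 3 or 10 mg/kg. The read-out was the discrimination index (new − familiar exploration / total exploration) in the last session.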

Rattus norvegicus [10] = experiment: Cognitive enhancing effect in Wistar rat assessed as improvement in juvenile recognition behavior at 1 mg/kp, ip; assay type: functional, organism-based; procedure, shortened: as §2
Rattus norvegicus [11] = experiment: Cognitive enhancing effect in Wistar rat at 100 mg/kp, po after 1 hr by one-trial object recognition test; assay type: functional, organism-based
Rattus norvegicus [12] = experiment: Cognitive enhancing effect in Wistar rat at 3 mg/kp, ip after 1 hr by one-trial object recognition test; assay type: functional, organism-based; procedure, shortened: as §3
Rattus norvegicus [13] = experiment: Cognitive enhancing effect in Wistar rat at 10 mg/kp, ip after 1 hr by one-trial object recognition test; assay type: functional, organism-based; procedure, shortened: as §3

| SMILES | EC (Oocyte [1]) | EC (Oocyte [2]) | Activity (Oocyte [3]) | further results |
| --- | --- | --- | --- | --- |
| NS(=O)(=O)c1cc2c(cc1Cl)NC(C1CC3C=CC1C3)NS2(=O)=O (stereo not drawn) | 9.8 µM | 1.6 µM | 844% |  |
| CCN1CNS(=O)(=O)c2cc(Br)ccc21 | 78 µM | 29 µM | > 1100% |  |
| CCN1CNS(=O)(=O)c2cc(F)cnc21 | 300 µM | 123 µM | > 422% |  |
| CCN1CN(C)S(=O)(=O)c2cc(Cl)cnc21 | 335 µM | 110 µM |  |  |
| CCN1CNS(=O)(=O)c2ncc(C)cc21 | > 300 µM | 116 µM |  | logP [4]: 0.41 |
| O=S1(=O)N[C@H]2CCCN2c2ccccc21 | 78.2 µM | 24.6 µM | 1260% |  |
| CCN1CNS(=O)(=O)c2cc(C)ccc21 | 95 µM | 25 µM | > 1300% |  |
| CC1Nc2ccc(Cl)cc2S(=O)(=O)N1 (stereo not drawn) | 509 µM | 134 µM | > 700% |  |
| CCN1CNS(=O)(=O)c2cc(Br)cnc21 | > 300 µM | 160 µM |  |  |
| CN1CNS(=O)(=O)c2ncccc21 | 51 µM | 21 µM |  |  |
| Cc1cnc2c(c1)N(C)CNS2(=O)=O | > 300 µM | 146 µM |  |  |
| CCN1CN(C)S(=O)(=O)c2ncccc21 | 96 µM | 38 µM |  |  |
| CCN1CNS(=O)(=O)c2cc(Cl)cnc21 | 44 µM | 20 µM | 1090% | Activity (Rattus norvegicus [5]): Active; Activity (Rattus norvegicus [6]): Non-toxic; Activity (Rattus norvegicus [7]): inactive; Activity (Rattus norvegicus [8]): Active; Activity (Rattus norvegicus [9]): Dose-dependent effect; Activity (Rattus norvegicus [10]): Active; Activity (Rattus norvegicus [11]): inactive; Activity (Rattus norvegicus [12]): Active; Activity (Rattus norvegicus [13]): Active |
| CCN1CNS(=O)(=O)c2cc(C)cnc21 | > 1000 µM | > 1000 µM |  |  |
| CN1CNS(=O)(=O)c2cccnc21 | 500 µM | 200 µM |  |  |
| CCN1CNS(=O)(=O)c2ncccc21 |  |  |  | logP [4]: 0.12 |
| CN1CNS(=O)(=O)c2cc(Cl)cnc21 | 81 µM | 21 µM |  |  |
| CCN1CN(C)S(=O)(=O)c2ncc(C)cc21 | > 300 µM | 86 µM |  |  |
| CN1CNS(=O)(=O)c2cc(F)cnc21 |  | > 100 µM |  |  |
